The sample as a whole holds a higher share of hits than the screen did.
Cardio protect – cardioprotection against H2O2-induced cell death, primary screen, uHTS, H9c2 cells, ATPLite luminescence | H9c2 cardiomyocytes, H2O2 injury protection, 2 h | protection from H2O2 cell death, % at 20 µM | hit rate 0.63% among 360,000;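 active = compounds giving at least 50% protection of heart cells from peroxide-induced death in the single-dose screen, raw or plate-pattern-corrected value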;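 note: 0% = DMSO wells with peroxide and 100% = DMSO wells without peroxide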
CHOP UPR activ – activators of apoptotic CHOP UPR arm, primary screen, cell-based, CHO-CHOP luciferase reporter, luminescence, uHTS; UPR activation; percent of tunicamycin response over DMSO baseline; activation, % at 10 µM; hit rate 0.34% among 330,000; AID 449763, 2010;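 active = at 10 µM dose, activation of 40% or more, normalized to positive control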;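 note: 100% = tunicamycin at 10 µg/mL and 0% = DMSO alone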
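Test system: CHO-CHOP cells, stable luciferase reporter of PERK-eIF2a-CHOP signalling | Quantity: 500 CHO-CHOP cells per well | Buffer or medium: F12 plus 10% serum | Compound dosing: 10 µM single point, 0.5% DMSO | Schedule: 6 h compound treatment, 37 °C | Signal: Luciferase luminescence | Control set: Tunicamycin high control, DMSO low control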
UPR XBP1 act – activators of adaptive XBP1 UPR arm, primary screen, cell-based, CHO-XBP1 luciferase reporter, luminescence, uHTS. activation, % at 20 µM. IRE1-XBP1 UPR activation; percent of tunicamycin response, DMSO as zero. hit rate 0.33% among 330,000;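 active = versus positive control, 20 µM dose yields 30% or more activation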;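 note: 100% = tunicamycin at 10 µg/mL and 0% = DMSO only wells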
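assay system = CHO-XBP1 luciferase reporter cells | amount = 1000 cells/well | buffer or medium = F12 plus 10% FBS | compound dosing = single point, 20 µM final compound, 1% DMSO | incubation = 16-18 h cell attachment at 37 °C, then 6 h compound exposure | detection = Steady-Glo luminescence read | controls = tunicamycin 10 µg/mL and vehicle-only wells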
hiPSC survival – enhancers of single-cell hiPSC survival, primary screen, ATPlite luminescence | 100% = ROCK inhibitor wells, 0% = DMSO | survival enhancement, % at 20 µM | hit rate 0.044% among 360,000 | AID 602274, 2012; in the data active = survival enhancement above about 18%;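 note: cells exposed to compounds for 16 hours before the ATP read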
CHOP inh – inhibitors of CHOP promoter induction, primary screen, cell-based, unfolded protein response, luciferase reporter; CHO-K1 CHOP-promoter luciferase, tunicamycin-induced, 15-18 h; inhibition, % at 10 µM; hit rate 3.8% among 220,000; AID 2732, 2010;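 active = compounds that reduced the stress-induced luciferase reporter signal by more than about 70% of percent inhibition, limit read from the data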;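 note: 0% = tunicamycin plus vehicle and 100% = wells without tunicamycin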
UPR XBP1 confirm – IRE1-XBP1 UPR arm activators, confirmation, cell-based, CHO-XBP1 luciferase reporter, luminescence, single concentration; hit rate 63% among 1,000; AID 485299, 2010; shares compounds with UPR XBP1 act; activation, % at 20 µM;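 active = reporter signal at least 30% of the positive control's activation in two or more of four replicate wells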;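 note: plate controls were DMSO negative control for no effect and tunicamycin 10 µg/mL positive control for full effect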
An asterisk follows results filed as active.

Results for CCC/C=C/c1ccc(CN2C(C(C)C)C(=O)N(Cc3cn(CCC4OCCO4)nn3)CCS2(=O)=O)cc1 (stereo not given) ?
Cardio protect: -5.3; hiPSC survival: -1.0

Results for CC(CSC(=O)c1ccccc1)C(=O)N1c2ccccc2CC1C(=O)O (stereo not given) ?
Cardio protect: 0.4; hiPSC survival: -0.1

How did CC1CCC(C(C)C)C(OC(=O)Cn2c(-c3ccc(Cl)cc3)[n+](C)c3ccccc32)C1 (stereo not given) do in these assays?
Cardio protect: -15.6; CHOP UPR activ: 9.0; UPR XBP1 act: 86.8*; hiPSC survival: -0.6; CHOP inh: 24.7; UPR XBP1 confirm: 86.0*

What do the screens show for `CCOc1ccc(N(CC(=O)Nc2ccc(C)cc2)S(=O)(=O)c2c(C)noc2C)cc1`?
Cardio protect: -7.7; CHOP UPR activ: 0.8; UPR XBP1 act: -4.0; hiPSC survival: -2.9; CHOP inh: 23.6

How did CN(C)S(=O)(=O)c1cccc(NC(=O)COc2ccccc2C(=O)NCc2ccccc2)c1 do in these assays?
Cardio protect: 3.4; CHOP UPR activ: 0.8; UPR XBP1 act: -2.4; hiPSC survival: 0.3

What do the screens show for `Cc1cnc(Nc2nc3ccccc3o2)nc1C(=O)Nc1cccc(C(F)(F)F)c1`?
Cardio protect: 35.1; CHOP UPR activ: 2.5; UPR XBP1 act: 45.3*; hiPSC survival: -3.0; CHOP inh: 91.1*; UPR XBP1 confirm: 9.3

What do the screens show for `COc1ccc(Cn2c(-c3ccccc3C)nc3c(c(=O)c4ccccc4n3C)c2=O)cc1`?
Cardio protect: 0.6; CHOP UPR activ: 8.1; UPR XBP1 act: 40.6*; hiPSC survival: -0.1; UPR XBP1 confirm: 1.9

Results for COC(=O)CCCC[C@@H]1O[C@H](CCc2ccccc2)CC2=C1C(=O)OC(C)(C)O2 ?
hiPSC survival: -0.9

How did Cc1cccc(NC(=O)CSc2cccc3cccnc23)c1C do in these assays?
Cardio protect: -5.8; CHOP UPR activ: 2.2; UPR XBP1 act: -2.2; hiPSC survival: 0.1

Results for Cc1[nH]c2ccccc2c1/C=C/c1nc2ccccc2c(=O)n1-c1ccc([N+](=O)[O-])cc1 ?
Cardio protect: 5.5; CHOP UPR activ: 8.5; UPR XBP1 act: 47.3*; hiPSC survival: -0.2; CHOP inh: -3.5; UPR XBP1 confirm: 36.0*

Results for COc1ccc(NC(=O)c2ccccc2NC(=O)CSc2ccc(Cl)cc2)cc1 ?
Cardio protect: -24.1; CHOP UPR activ: 2.3; UPR XBP1 act: 35.0*; hiPSC survival: -3.3; CHOP inh: -23.6; UPR XBP1 confirm: 6.2

Results for NC(=S)N/N=C/c1ccc(C23CC4CC(CC(C4)C2)C3)cc1 ?
CHOP UPR activ: 32.8; UPR XBP1 act: 60.1*; UPR XBP1 confirm: 64.2*

Results for CC1=CC(C)[C@H](/C=N/n2c(=O)[nH]c3c([nH]c4ccc(Br)cc43)c2=O)C(C)C1 (stereo not given in full) ?
Cardio protect: 25.2; CHOP UPR activ: 30.4; UPR XBP1 act: 80.1*; hiPSC survival: -0.8; CHOP inh: -7.9; UPR XBP1 confirm: 99.8*

How did CC1(C(=O)Nc2cccc3ncccc23)CCN1C(=O)Cc1ccc(-c2ccccc2)cc1 (stereo not given) do in these assays?
Cardio protect: -5.9; hiPSC survival: 1.1

Results for Cc1sc(NC(=O)c2ccco2)c(C(c2cccnc2)N2CCN(c3ccc(F)cc3)CC2)c1C (stereo not given) ?
Cardio protect: -4.3; CHOP UPR activ: 16.7; UPR XBP1 act: 32.6*; hiPSC survival: 0.2; UPR XBP1 confirm: 18.3

What do the screens show for `CCCC(=O)Nc1c(-c2ccccc2)[nH][nH]c1=O`?
Cardio protect: -0.4; hiPSC survival: 3.7

Results for COC(=O)c1c(NC(=O)Cc2ccccc2)sc2c1CC(C)(C)NC2(C)C ?
Cardio protect: 15.6; CHOP UPR activ: -0.4; UPR XBP1 act: 5.0; hiPSC survival: -2.5

What do the screens show for `O=C(/C=C/c1ccc(Cl)cc1)NC(=S)Nc1ccc(N2CCOCC2)c(Cl)c1`?
Cardio protect: -5.2; CHOP UPR activ: 24.6; UPR XBP1 act: 123.6*; hiPSC survival: -1.5; CHOP inh: 40.9; UPR XBP1 confirm: 125.7*

Results for Cc1cc(C)n(-c2nc(NCCCO)c3c4c(sc3n2)CCCC4)n1 ?
Cardio protect: 28.9; CHOP UPR activ: -1.9; UPR XBP1 act: 41.2*; hiPSC survival: 0.6; CHOP inh: -114.0; UPR XBP1 confirm: 20.5

What do the screens show for `Cc1ccc(-c2cc(C(=O)N3CCN(c4ccccc4O)CC3)c3ccccc3n2)o1`?
Cardio protect: -12.6; CHOP UPR activ: 3.8; UPR XBP1 act: 38.2*; hiPSC survival: -0.4; UPR XBP1 confirm: 0.7

How did CCc1ccc2[nH]c3nc(SCC(=O)NNC(=O)c4ccc(C(C)(C)C)cc4)nnc3c2c1 do in these assays?
Cardio protect: 1.8; CHOP UPR activ: 1.7; UPR XBP1 act: 59.5*; hiPSC survival: -1.2; CHOP inh: 88.8*; UPR XBP1 confirm: 42.4*

Results for Cc1nc(C(F)(F)F)ccc1C(=O)N1CCC1(C)C(=O)NS(=O)(=O)c1cccc(C#N)c1 (stereo not given) ?
Cardio protect: 1.3; hiPSC survival: 3.9

How did COc1ccc(C2CC(=O)Oc3cc(OC)c(OC)c(OC)c32)cc1 (stereo not given) do in these assays?
Cardio protect: -4.6; CHOP UPR activ: 1.7; UPR XBP1 act: 0.4; hiPSC survival: 4.6

Results for CCOC(=O)C1=C(C)NC(C)=C(C(=O)OCC)C1/C=C/c1ccccc1OC ?
Cardio protect: -5.2; CHOP UPR activ: 5.9; UPR XBP1 act: 0.4; hiPSC survival: -1.2; CHOP inh: 63.1

Results for CCN1C(=O)/C(=C2/Sc3ccc(OC)cc3N2C)SC1=Nc1cccc(O)c1 ?
Cardio protect: 11.4; CHOP UPR activ: 17.6; UPR XBP1 act: 69.6*; hiPSC survival: -1.0; CHOP inh: 35.0; UPR XBP1 confirm: 18.3

What do the screens show for `CCOC(=O)c1sc2nccc(N(C)C)c2c1N=CNOC`?
Cardio protect: 24.5; CHOP UPR activ: -2.7; UPR XBP1 act: 1.3; hiPSC survival: 3.5; CHOP inh: 26.9

What do the screens show for `CCOc1ccc(NC(=O)C2CCCN(S(=O)(=O)c3ccc4c(c3)C(C)(C)C(=O)N4C)C2)cc1` (stereo not given)?
Cardio protect: -3.7; hiPSC survival: -0.8

How did COC(=O)c1sc2nc(C)cc(C)c2c1N do in these assays?
Cardio protect: -3.2; CHOP UPR activ: 1.9; UPR XBP1 act: -2.6; hiPSC survival: 0.8; CHOP inh: 7.5
